Measured values collected from several papers.
ABL1 E255K phosphorylated: Tyrosine-protein kinase ABL1, phosphorylated (ABL1, Homo sapiens, UniProt P00519, E255K)
ABL1 H396P non-phosphorylated: Tyrosine-protein kinase ABL1, non-phosphorylated (ABL1, Homo sapiens, UniProt P00519, H396P)
ABL1 phosphorylated: Tyrosine-protein kinase ABL1, phosphorylated (ABL1, Homo sapiens, UniProt P00519)
ABL1 Q252H phosphorylated: Tyrosine-protein kinase ABL1, phosphorylated (ABL1, Homo sapiens, UniProt P00519, Q252H)
ABL1 Y253F: Tyrosine-protein kinase ABL1 (ABL1, Homo sapiens, UniProt P00519, Y253F)
ABL1 M351T: Tyrosine-protein kinase ABL1 (ABL1, Homo sapiens, UniProt P00519, M351T)
ABL1 T315I non-phosphorylated: Tyrosine-protein kinase ABL1, non-phosphorylated (ABL1, Homo sapiens, UniProt P00519, T315I)
ABL1 Q252H: Tyrosine-protein kinase ABL1 (ABL1, Homo sapiens, UniProt P00519, Q252H)
ABL1 Y253F phosphorylated: Tyrosine-protein kinase ABL1, phosphorylated (ABL1, Homo sapiens, UniProt P00519, Y253F)

`c1cncc(-c2cccc(Nc3nccc(NC4CCCCC4)n3)c2)c1` gave a remaining binding of 14% (ABL1 E255K phosphorylated; binding; competition with immobilised ligand; 10 µM).
`O=C(N1CCS(=O)(=O)CC1)N1C[C@H](c2ccc(OC(F)(F)F)cc2)C[C@H](c2nc(C3CC3)no2)C1` gave a remaining binding of 100% (Tyrosine-protein kinase ABL1, phosphorylated (ABL1, Homo sapiens, UniProt P00519, T315I); cell-free assay; competition with immobilised ligand; 1 µM).
`Nc1ncc2c(n1)-c1c([nH]c3ccc(C#CC4CC4)cc13)CCCC2` gave a remaining binding of 84% (Tyrosine-protein kinase ABL1, non-phosphorylated (ABL1, Homo sapiens, UniProt P00519, F317I); binding; competition with immobilised ligand; 1 µM).
For `C[C@@H](c1ccc(-n2cnc3c(N)ncnc32)cc1)N1CCc2nn(C)c(Cc3ccccc3)c2C1=O`, the remaining binding was 13% (ABL1 H396P non-phosphorylated; binding; competition with immobilised ligand; 0.1 µM).
`O=C(NCCCN1CCOCC1)c1ccc(Nc2ncc(Cl)c(-c3ccc(Cl)s3)n2)cc1` gave a remaining binding of 36% (ABL1 phosphorylated; binding; competition with immobilised ligand; 1 µM).
With `O=C(NCC1CCOCC1)c1n[nH]cc1NC(=O)c1c(F)cccc1F` the remaining binding was 83% (ABL1 Q252H phosphorylated; binding; competition with immobilised ligand; 1 µM).
With `COc1ccnn2ncc(-c3ccnc(N(C)C)n3)c12` the remaining binding was 79% (ABL1 Y253F; binding; 1 µM).
`Cc1cnc(Nc2ccc(C(=O)N3CCC(N4CCCC4)CC3)cc2)nc1-c1cc2ccccc2s1` gave a remaining binding of 1.6% (ABL1 phosphorylated; binding; competition with immobilised ligand; 1 µM).
For `COc1cnc(Nc2cccc(S(N)(=O)=O)c2)nc1N1CCN(c2ccccc2)C(=O)C1`, the remaining binding was 58% (ABL1 H396P non-phosphorylated; binding; competition with immobilised ligand; 1 µM).
The remaining binding of `CN(C)c1nccc(-c2cnc3ncccn23)n1` is reported as 41% (ABL1 Y253F; binding; 1 µM).
For `O=C(c1ccc(Nc2ncc(Cl)c(-c3ccc(Cl)s3)n2)cc1)N1CCC(N2CCCC2)CC1`, the remaining binding was 4.7% (Tyrosine-protein kinase ABL1, phosphorylated (ABL1, Homo sapiens, UniProt P00519, M351T); binding; competition with immobilised ligand; 1 µM).
For `N[C@H]1CCN(c2nccc(-c3cnn4ncccc34)n2)C1`, the remaining binding was 100% (ABL1 M351T; binding; 1 µM).
The remaining binding of `CC1=C(C#N)[C@@H](c2ccc3[nH]nc(C)c3c2)C(C#N)=C(c2ccc(Cl)cc2)N1` is reported as 100% (ABL1 Q252H phosphorylated; cell-free assay; competition with immobilised ligand; 1 µM).
For `O=C(Nc1c[nH]nc1C(=O)NC1CCNCC1)c1cc(F)cc(F)c1`, the remaining binding was 90% (ABL1 H396P non-phosphorylated; binding; competition with immobilised ligand; 1 µM).
For `C[C@H](c1ccc(F)cc1)N(Cc1cccc(C(=O)O)c1)C(=O)c1cnc2ccccc2c1`, the remaining binding was 99% (Tyrosine-protein kinase ABL1, phosphorylated (ABL1, Homo sapiens, UniProt P00519, F317L); cell-free assay; competition with immobilised ligand; 1 µM).
With `COc1ncc2cc3ccccc3nc2c1C#N` the remaining binding was 100% (ABL1 T315I non-phosphorylated; cell-free assay; competition with immobilised ligand; 5 µM).
With `C[C@@H]1CCN(c2nccc(-c3cnn4ncccc34)n2)C1` the remaining binding was 81% (ABL1 Q252H; binding; 1 µM).
The remaining binding of `O=C(NCCCN1CCOCC1)c1ccc(Nc2nccc(-c3cc4ccccc4s3)n2)cc1` is reported as 58% (ABL1 Q252H phosphorylated; binding; competition with immobilised ligand; 1 µM).
The remaining binding of `C[C@H](c1cccc(C#N)c1)n1cc(Cl)cc(C(N)=O)c1=N` is reported as 84% (ABL1 Q252H phosphorylated; cell-free assay; competition with immobilised ligand; 1 µM).
`CN(c1nccc(-c2cnn3ncccc23)n1)C1CC1` has a remaining binding of 100% (ABL1 M351T; binding; 1 µM).
`CNC(=O)Nc1ccc2c(c1)CC[C@@]21OC(=O)N(CC(=O)N(Cc2ccc(F)cc2)[C@@H](C)C(F)(F)F)C1=O` gave a remaining binding of 78% (ABL1 T315I non-phosphorylated; cell-free assay; competition with immobilised ligand; 1 µM).
With `CNC(=O)[C@@H]1CC[C@@H](n2c(-c3ccc4cnccc4c3)nc3ccc(C(=O)NCc4cccc(C(N)=O)c4)cc32)C1` the remaining binding was 86% (ABL1 H396P non-phosphorylated; binding; competition with immobilised ligand; 1 µM).
`O=C(Nc1cnc(Oc2ccc(F)cc2)nc1)N1CCc2ncccc2[C@@H]1c1ccc(F)cc1` gave a remaining binding of 94% (ABL1 phosphorylated; cell-free assay; competition with immobilised ligand; 1 µM).
`O=C(c1ccc(Nc2ncc(Cl)c(-c3cc4ccccc4s3)n2)cc1)N1CCC(N2CCCC2)CC1` gave a remaining binding of 17% (Tyrosine-protein kinase ABL1, non-phosphorylated (ABL1, Homo sapiens, UniProt P00519); binding; competition with immobilised ligand; 1 µM).
For `O=C1NC(c2ccccn2)Sc2ccccc21` (stereo not shown), the remaining binding was 72% (ABL1 phosphorylated; cell-free assay; competition with immobilised ligand; 1 µM).
`C=CC(=O)N1CCC(C(=O)NCC(=O)N2CCN(c3nc(-c4cnc(N)nc4C(F)F)nc(N4CCOCC4)n3)CC2)CC1` has a remaining binding of 87% (ABL1 E255K phosphorylated; binding; competition with immobilised ligand; 1 µM).
`CCN1CCN(Cc2ccc(C(=O)Nc3ccc(C)c(Oc4ccc5c(c4)CC(=O)N5)c3)cc2C(F)(F)F)CC1` gave a remaining binding of 2.9% (Tyrosine-protein kinase ABL1, non-phosphorylated (ABL1, Homo sapiens, UniProt P00519, F317L); binding; competition with immobilised ligand; 1 µM).
With `CN(CCCC(F)(F)F)c1nccc(-c2cnn3ncccc23)n1` the remaining binding was 100% (ABL1 Q252H; binding; 1 µM).
`O=C(c1ccc(Nc2nccc(-c3cc4ccccc4s3)n2)cc1)N1CCC(N2CCCC2)CC1` has a remaining binding of 6.2% (ABL1 Y253F phosphorylated; binding; competition with immobilised ligand; 1 µM).
For `CN(C)C(=O)Cn1cc(-c2nc(C3(c4ccc(-c5cnc(N)nc5)cc4)CC3)no2)cn1`, the remaining binding was 100% (ABL1 E255K phosphorylated; binding; competition with immobilised ligand; 1 µM).
`COc1cnc(Nc2cccc(S(N)(=O)=O)c2)nc1N1CCN(c2ccccc2)CC1` has a remaining binding of 73% (ABL1 Y253F phosphorylated; binding; competition with immobilised ligand; 1 µM).
